Results gathered from unrelated publications.
HRH1: Histamine H1 receptor (HRH1, Homo sapiens, UniProt P35367)
CHRM4: Muscarinic acetylcholine receptor M4 (CHRM4, Homo sapiens, UniProt P08173)

| Structure (SMILES) | target | test | setting | measurement | value |
| --- | --- | --- | --- | --- | --- |
| CC(C)C[C@H](NC(=O)[C@H](CCCCN)NC(=O)[C@@H]1CCCN1C(=O)[C@@H](N)CCCNC(=N)N)C(=O)N[C@@H](CCCCN)C(=O)O | HRH1 | cell-free assay, radioligand |  | Ki | > 10 µM |
| CNc1nc2cc(OCCCCN3CCN(c4cccc(Cl)c4Cl)CC3)ccc2s1 | HRH1 | ligand displacement, radioligand |  | Ki | 0.056 µM |
| N[C@@H](CCP(=O)(O)O)C(=O)O | Metabotropic glutamate receptor 4 (GRM4, Homo sapiens, UniProt Q14833) | calcium signal, agonist |  | EC50 | 0.151 µM |
| OC(c1ccc(F)cc1)C(F)(F)CCN1CCC(O)(c2ccc(Cl)cc2)CC1 (racemic) | HRH1 | cell-free assay, radioligand |  | Ki | 0.408 µM |
| O=C(Nc1cccc(-c2ccn3c(CC4CC4)nnc3c2C(F)(F)F)c1)c1ccc(S(=O)(=O)F)cc1 | Metabotropic glutamate receptor 1 (GRM1, Homo sapiens, UniProt Q13255) | calcium signal, agonist |  | EC50 | > 50.1 µM |
| c1cc(N2CCNCC2)c2cc[nH]c2c1 | CHRM4 | ligand displacement, radioligand | cell membranes | Ki | > 63.1 µM |
| Nc1cccc2cc3ccccc3cc12 | Ferritin light chain (FTL, Equus caballus, UniProt P02791) | binding, fluorescence |  | Kd | 9 µM |
| Cc1cc(N2CCNCC2)nc2ccccc12 | CHRM4 | ligand displacement, radioligand | cell membranes | Ki | > 63.1 µM |
| CC[C@H](C)[C@H](NC(=O)[C@H](CS)NC(=O)[C@H](CCC(N)=O)NC(=O)[C@H](CC(C)C)NC(=O)[C@H](CCCCN)NC(=O)[C@H](CCCNC(=N)N)NC(=O)[C@H](C)NC(=O)[C@@H](NC(=O)[C@H](CCC(N)=O)NC(=O)[C@@H](NC(=O)[C@H](CCC(=O)O)NC(=O)[C@H](C)NC(=O)[C@H](CCC(N)=O)NC(=O)[C@H](Cc1c[nH]cn1)NC(=S)Nc1ccc2c(c1)C(=O)OC21c2ccc(O)cc2Oc2cc(O)ccc21)C(C)C)[C@@H](C)CC)C(=O)N[C@@H](C)C(=O)N[C@@H](CC(=O)O)C(=O)N[C@@H](CCC(N)=O)C(=O)N[C@@H](Cc1ccccc1)C(=O)N[C@@H](Cc1c[nH]cn1)C(=O)N[C@@H](CCCNC(=N)N)C(=O)N[C@@H](CC(C)C)C(=O)N[C@@H](Cc1c[nH]cn1)C(=O)N[C@H](C(=O)N[C@@H](CCC(N)=O)C(=O)N[C@@H](CCC(N)=O)C(=O)O)C(C)C | Induced myeloid leukemia cell differentiation protein Mcl-1 (MCL1, Homo sapiens, UniProt Q07820, R263A) | cell-free assay, FP |  | Kd | 49 µM |
| NC(N)=NCCC[C@H](NC(=O)OCc1ccccc1)C(=O)O | Serine protease 1 (PRSS1, Bos taurus, UniProt P00760) | enzyme activity, inhibitor, absorbance | pH 7.2 | Ki | 1230 µM |
| CSCC[C@H](NC(=O)[C@@H](NC(=O)[C@@H](N)Cc1ccc(O)cc1)C(C)C)C(=O)NCC(=O)N[C@@H](Cc1c[nH]cn1)C(=O)O | Melanocortin receptor 5 (Mus musculus, UniProt P41149) | reporter gene, agonist |  | EC50 | 26.8 µM |
| CC[C@H](C)[C@H](NC(=O)[C@H](CCCNC(=N)N)NC(=O)[C@H](CC(C)C)NC(=O)[C@@H](N)Cc1ccccc1)C(=O)N[C@@H](CCCNC(=N)N)C(=O)N1CCC[C@H]1C(=O)N[C@@H](CCCCN)C(=O)O | HRH1 | cell-free assay, radioligand |  | Ki | > 10 µM |
| CC(C)(COP(=O)(O)OP(=O)(O)OC[C@H]1O[C@@H](n2cnc3c(N)ncnc32)[C@H](O)[C@@H]1OP(=O)(O)O)[C@@H](O)C(=O)NCCC(=O)NCCSC(=O)c1ccccc1N | pqsD (Pseudomonas aeruginosa, UniProt P20582, C113A) | binding, ITC |  | Kd | ~57 µM |
| CCCCC/C=C\C/C=C\C/C=C\C/C=C\CCCC(=O)OCCN | Cytochrome P450 2J2 (CYP2J2, Homo sapiens, UniProt P51589) | binding, absorbance |  | Kd | 14 µM |
| Fc1ccc([C@@H]2CCNC[C@H]2COc2ccc3c(c2)OCO3)cc1 | Beta-1 adrenergic receptor (ADRB1, Homo sapiens, UniProt P08588) | ligand displacement, radioligand |  | Ki | 10 µM |
